H9c2 protect: myocardial damage modulation in H9c2 cells; 360,000 tested, 0.63% active; H9c2 cardiomyocytes, H2O2 injury protection, ATPLite, 2 h; protection from H2O2 cell death, % at 20 µM;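 active = compounds giving at least 50% protection of heart cells from peroxide-induced death in the single-dose screen, raw or plate-pattern-corrected value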
Pemphigus Ab inh: inhibitors of pemphigus antibody binding to human desmoglein-3. P32926. DSG3-coupled beads, scFv-anti-DSG3-GFP binding, flow cytometry; stronger effect = lower value. binding (percent of control), % at 10 µM. 310,000 tested, 0.48% active. AID 588358;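 active = binding more than 3 SD below its plate's average and above zero; inconclusive = below that plate limit but binding exactly zero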;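 also: hits lower antibody fragment binding to DSG3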
HNF4A DNA FP: change in binding of human HNF4 alpha to DNA; activity change, % at 10 µM; HNF4a-FITC DNA binding, fluorescence polarization, 1 h; 360,000 tested, 0.3% active; in the data active = activity change above about 30%, passing the limit was not always enough
Target sequence (P41235 whole entry, looked up): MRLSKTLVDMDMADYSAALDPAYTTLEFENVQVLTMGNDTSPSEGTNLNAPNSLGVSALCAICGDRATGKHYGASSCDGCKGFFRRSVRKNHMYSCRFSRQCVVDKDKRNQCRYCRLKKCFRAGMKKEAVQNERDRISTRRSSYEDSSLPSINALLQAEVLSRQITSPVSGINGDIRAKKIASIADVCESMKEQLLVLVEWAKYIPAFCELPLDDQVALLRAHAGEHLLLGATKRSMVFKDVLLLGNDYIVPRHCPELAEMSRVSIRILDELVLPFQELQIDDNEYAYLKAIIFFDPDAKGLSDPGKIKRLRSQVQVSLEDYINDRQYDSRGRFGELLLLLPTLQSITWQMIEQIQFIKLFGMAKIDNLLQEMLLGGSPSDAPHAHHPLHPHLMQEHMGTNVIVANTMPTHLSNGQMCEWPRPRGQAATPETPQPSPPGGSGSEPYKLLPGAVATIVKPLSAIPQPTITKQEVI
Exocytosis inh: blocks lytic granule exocytosis; 360,000 tested, 0.66% active; inhibition, % at 10 µM; TALL-104 LAMP-1 surface exposure, flow cytometry; cells stimulated with thapsigargin and PMA;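 active = inhibition above about 55%, limit read from the data; inconclusive = no clear call, values can overlap the other calls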
Myeloid diff MLP: promotes myeloid progenitor differentiation. ER-HoxA9 myeloid progenitors, lysozyme-GFP differentiation, flow cytometry. calls only at 10 µM. 360,000 tested, 1% active;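 active = normalized GFP-positive differentiation at or above the plate's own cutoff, the solvent-only control mean plus 3 SD; inconclusive = no clear call, values can overlap the other calls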;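 also: cells exposed to compound for four days before flow analysis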
SENP1 inh: blocks the human SENP1 SUMO protease catalytic domain | Q9P0U3 | recombinant SENP1 catalytic domain, CyPet-SUMO1-YPet FRET cleavage | inhibition, % at 10 µM | 360,000 tested, 0.21% active | AID 624204;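 active = inhibition at least 30% at 10 µM, raw YFP signal under a set limit, fluorescence ratio 0.5 to 1.5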
Target sequence (Q9P0U3 419-644 limits assumed): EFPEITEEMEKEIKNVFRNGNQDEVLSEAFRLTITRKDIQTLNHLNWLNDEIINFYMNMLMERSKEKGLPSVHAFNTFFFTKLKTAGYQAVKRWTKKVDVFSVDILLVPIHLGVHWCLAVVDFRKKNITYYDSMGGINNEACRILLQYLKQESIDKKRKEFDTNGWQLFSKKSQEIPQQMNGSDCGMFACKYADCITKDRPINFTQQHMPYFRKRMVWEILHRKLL
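Test system: hSENP1 catalytic domain, recombinant; Amount: 20 pM final SENP1 enzyme; Medium: Tris pH 8 buffer plus EDTA, NaCl, BME, BSA, NP40, catalase; Schedule: 50 min enzyme reaction, room temperature, light-protected; Technique: FRET fluorescence in CFP and YFP emission channels; Controls: no-enzyme wells low, DMSO-plus-enzyme wells high control.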
Each line names hits and unclear results; the compound was inactive in the other large screens; ! = not confirmed by another sample. Shown are actives, neighbours in structure and some others; about 3% of the full set was active somewhere.

COc1ccc(-n2c(C)cc(C(=O)Cn3nnc4ccccc4c3=O)c2C)cc1	none
CCOP(=O)(OCC)/C(=N/OC(=O)c1ccccc1C)C(N)=O	none
CNC(=S)N(CCc1c(C)[nH]c2ccccc12)Cc1cc(OC)c(OC)c(OC)c1	none
Oc1c(Br)cc(Br)cc1C=Nc1cccnc1	H9c2 protect 52
CCOn1c(=O)c[n+]([O-])c2ccccc21	Myeloid diff MLP active
O=C(NNC(=O)c1ccc(Br)s1)c1cccc(Cl)c1	none
Cn1cc(-c2ccccc2C(N)=O)c(=O)c2cc(Cl)ccc21	none
Nc1cc(=O)[nH]c(SCC(=O)Nc2cccc([N+](=O)[O-])c2)n1	Myeloid diff MLP active
Cc1nc2nc(CNC(=O)OC(C)(C)C)nn2c(C)c1CCC(=O)Nc1ccc2c(c1)OCO2	none
Cc1cc(NC(=O)c2ccc3sc([C@@H]4O[C@H](CO)[C@H](O)[C@H](O)[C@H]4O)nc3c2)no1	none (no result: Pemphigus Ab inh)
COc1ccc(C=O)cc1COc1c(F)c(F)cc(F)c1F	Myeloid diff MLP active
Cc1ccc(NC(=O)c2nc[nH]c2C(=O)NC2CCN(C(=O)OC(C)(C)C)CC2)cc1	none
COC(=O)COc1ccc(S(=O)(=O)Nc2ccc3c(c2)OCO3)cc1	none
COc1ccc(OC)c(C2=Nn3c(nnc3-c3cc(OC)c(OC)c(OC)c3)SC2)c1	none
Cc1ccc2cccc(N=Cc3c(C)[nH]n(-c4ccccc4)c3=O)c2n1	H9c2 protect 63, Myeloid diff MLP inconclusive
CCOc1ccc(C(=O)CCC(=O)N2CCN(c3ccc(O)cc3)CC2)cc1	Myeloid diff MLP active
CC(=O)N1c2ccccc2Oc2cc3ccccc3cc21	none
Cc1ncc(CO)c(/C=N/NC(=O)c2cc(Br)ccc2O)c1O	H9c2 protect 50.1
CCOC(=O)N1CCC2(CC1)C(C(=O)C13CC4CC(CC(C4)C1)C3)C2(C#N)C#N (centres undefined)	Exocytosis inh 71.3 (no result: Pemphigus Ab inh)
Cc1cc(C)c(C)c(S(=O)(=O)N2CCN(C(=O)c3cc(=O)[nH]c4ccccc34)CC2)c1C	H9c2 protect 79, Myeloid diff MLP active
C=Cc1c(C)c2cc3[nH]c(cc4nc(cc5nc(cc1[nH]2)C(C)=C5CCC(=O)O)C(CCC(=O)O)=C4C)c(C)c3C=C	Pemphigus Ab inh 25!
COc1ccc(NC(=O)CN(C)C(=O)c2oc3ccccc3c2C)cc1	none
CCOC(=O)/C(C#N)=N/Nc1ccccc1OC	none
Cc1ccc(C)c(S(=O)(=O)N2CCCC2CNC(=O)C(=O)NCC2CCCO2)c1 (centres undefined)	HNF4A DNA FP 33.9
COc1ccc(-c2c(-c3cc(OC)cc(OC)c3)n(C)c3ccc(-c4ccc(S(N)(=O)=O)cc4)cc23)cc1	none
CC1(C(=O)NS(=O)(=O)c2ccccc2C(F)(F)F)CCN1C(=O)CC1CCCC1 (centres undefined)	none (no result: Pemphigus Ab inh)
CCOc1ccc(S(=O)(=O)n2cc(F)c(=O)[nH]c2=O)cc1	Myeloid diff MLP active
O=C(NNc1nc(=O)c2cccnc2s1)c1ccccc1O	none
CCCCC(=O)NC(c1ccc(C(C)C)cc1)c1ccc2cccnc2c1O (centres undefined)	H9c2 protect 51.1, Myeloid diff MLP inconclusive
O=C(CCc1c[nH]c2ccccc12)NCCc1ccc(Cl)cc1	none
CC(=O)N1CCc2c(sc(NC(=O)C3CC3)c2-c2nc3ccccc3s2)C1	HNF4A DNA FP 35, Myeloid diff MLP active
CCOc1ccc(CN(C)C(=O)[C@H](Cc2ccccc2)NC(=O)OCc2ccccc2)cc1OC	Exocytosis inh 56, Myeloid diff MLP active (no result: Pemphigus Ab inh)
COc1ccc2c(c1OC)C(=O)OC2Nc1nc(-c2cc3ccccc3oc2=O)cs1 (centres undefined)	Exocytosis inh 79
O=C(NN1C(=O)/C(=C/c2ccc(O)c(O)c2)SC1=S)c1ccccc1	H9c2 protect 65
CCOC(=O)c1ccc(-n2c(C)ccc2C)cc1	none
Cc1ccc(NC(=O)COC(=O)C2CC3CCCC(C2)C3=O)c([N+](=O)[O-])c1 (centres undefined)	none
COc1ccc(C(=O)c2no[n+]([O-])c2C(=O)c2ccc(OC)cc2)cc1	Exocytosis inh 103, Myeloid diff MLP inconclusive
CN(C)C(=O)COc1ccc2ccc(=O)oc2c1	none
Nc1ccc2nc(-c3ccccc3)c(-c3ccccc3)nc2c1	none
CN(Cc1ccc(Cl)cc1)C(=O)CNC(=O)C12CC3CC(CC(C3)C1)C2	none
N#CCSc1nc2c(sc(=S)n2Cc2ccco2)c(=O)n1-c1ccc(F)cc1	HNF4A DNA FP 58
CNc1nc(-c2ccccc2)[n+](-c2ccc(C)cc2)s1	Pemphigus Ab inh 1.4
CCCCc1ccc(S(=O)(=O)NCCCN2CCCC2=O)cc1	none
CCN(CC)S(=O)(=O)c1cccc(-c2nnc(SCCOc3ccc(Cl)cc3)o2)c1	Pemphigus Ab inh -11
C#CCn1c(=NC(=O)c2sc3ccccc3c2Cl)sc2cc(S(N)(=O)=O)ccc21	Pemphigus Ab inh 109
CCOc1ccc(S(=O)(=O)N2CCC(C(=O)NC3CC3)CC2)cc1C	none (no result: Pemphigus Ab inh)
CC(C)CN(C(=O)c1cccc(S(=O)(=O)N2CCN(Cc3ccccc3)CC2)c1)C1CCS(=O)(=O)C1 (centres undefined)	none
Cn1c(=O)c2c(nc(NCc3cccnc3)n2Cc2cccc(C(F)(F)F)c2)n(C)c1=O	H9c2 protect 73 (no result: Pemphigus Ab inh)
c1cncc(-c2nc(NCC3COc4ccccc4O3)c3ccccc3n2)c1 (centres undefined)	H9c2 protect 52
Cc1ccc(NC(=O)COC(=O)c2ccc3ncsc3c2)c(C)c1	none
CC/C(C)=N/NC(=O)c1[nH]c2ccc(C)cc2c1-c1ccccc1	Myeloid diff MLP active
CCN(CC)C(=O)CSc1nc2ccccc2c(=O)n1OC(C)C	Myeloid diff MLP active
CN(C)c1cccc(-c2cc(Nc3ccc(C(C)(C)C)cc3)ncn2)c1	none (no result: Pemphigus Ab inh)
COCCNc1nc(C)c(C(C)=O)s1	none
COc1cccc(/C=N/NC(=O)Cn2nc(C)c([N+](=O)[O-])c2C)c1O	H9c2 protect 54
CC(C)(O)C#Cc1ccc(C(=O)N2CCCC(CNS(=O)(=O)c3cccs3)C2)o1 (centres undefined)	Myeloid diff MLP active
O=c1c2cc(O)c(O)cc2oc2cc(O)c(C3OC(CO)C(O)C(O)C3O)c(O)c12 (centres undefined)	SENP1 inh 37
Cc1ccc(NC(=S)Nn2cnnc2)cc1	none

High-throughput results: PubChem BioAssay, several laboratories
